Assay outcomes (PubChem)
Rows were chosen to be rich in hits. Some 2.6% of all compounds tested hit in one or more screens of this group.
GRK2 inh = inhibitors of human GRK2 displacing RNA aptamer. actives 0.59% (n = 330,000). AID 488847. inhibition of aptamer binding, % at 10 µM. P25098. bead flow cytometry, FAM-aptamer displacement from GRK2;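 active = inhibition of aptamer binding above 40%, roughly 3 SD of noise, on plates passing a quality check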;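 note: median bead fluorescence of bound FAM aptamer so fluorescent compounds give negative values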
Rin1 Abl inh = blocks binding of human Rin1 to Abl | P00519+Q13671 | TR-FRET Rin1/Abl binding, biochemical | inhibition, % at 7.35 µM | actives 0.4% (n = 360,000) | AID 588664; in the data active = inhibition above about 5%, passing the limit was not always enough
Rce1 inh = yeast Ras-converting enzyme inhibition. calls only. yeast membranes, quenched prenylated peptide cleavage fluorescence. Q03530. actives 0.27% (n = 290,000);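 active = fall in fluorescence gain of 50% or more versus controls, with final raw signal at or below 3038400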
Target sequence (Q03530 whole entry, looked up): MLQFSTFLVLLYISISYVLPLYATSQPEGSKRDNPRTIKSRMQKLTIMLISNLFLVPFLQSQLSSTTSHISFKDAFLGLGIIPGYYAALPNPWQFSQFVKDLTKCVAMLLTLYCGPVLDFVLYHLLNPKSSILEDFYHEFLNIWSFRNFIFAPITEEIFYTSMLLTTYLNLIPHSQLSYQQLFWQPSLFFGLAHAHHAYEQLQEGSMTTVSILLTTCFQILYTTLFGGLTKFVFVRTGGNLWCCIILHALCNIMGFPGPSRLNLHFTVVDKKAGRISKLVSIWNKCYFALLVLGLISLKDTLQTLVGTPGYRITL
Myeloid diff MLP = compounds promoting myeloid differentiation; ER-HoxA9 myeloid progenitors, lysozyme-GFP differentiation, flow cytometry; calls only at 10 µM; actives 1% (n = 360,000);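 active = normalized GFP-positive differentiation at or above the plate's own cutoff, the solvent-only control mean plus 3 SD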;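 note: cells exposed to compound for four days before flow analysis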
SKN-1 inh = blocks SKN-1 activity in C. elegans. C. elegans VP596 Pgst-4::GFP/RFP ratio, acrylamide-induced, 24 h. inhibition, % at 21.8 µM. actives 0.49% (n = 360,000);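 active = interference check ratio from 0.5 to 1.5 plus GFP to RFP signal ratio inhibition reaching or exceeding a fixed threshold, cut at about 30% in these data, passing the limit was not always enough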
T cell HTS = modulates CD8 T cell binding to vesicles; actives 0.068% (n = 330,000); response (vesicle binding), % at 7 µM; 2C CD8+ T cell-vesicle binding, flow cytometry; active compounds read low; AID 2052;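 active = response, share of CD8 T cells binding vesicles, and their 90th percentile fluorescence all below set limits, cut at about 80% in these data, passing the limit was not always enough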;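 note: values below 100% mean blocked vesicle binding to the CD8+ T cells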
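Material: 2C TCR transgenic mouse naive CD8+ T cells, MACS-purified. Also added: QL9-charged Drosophila Ld/ICAM-1/B7-1 vesicles. Timing: binding 1.5 h at 37 °C. Measured by: high-throughput flow cytometry with anti-B7-1 and anti-CD8 staining. Read-out: percent CD8+ FL2 mean versus row control. Controls: Unloaded micro-vesicles (low), QL9 vesicles with 0.7% DMSO (high).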
Hits are given with their value; i = inactive; ? = inconclusive; nt = no result shown; + = active, no number; ! = a repeat was not active.

SMILES	GRK2 inh	Rin1 Abl inh	Rce1 inh	Myeloid diff MLP	SKN-1 inh	T cell HTS
Fc1ccc(/C=C/c2nnc(-c3cccs3)o2)cc1	i	i	nt	i	53.9	i
CCCCC(=O)N(C)c1c(CC)nc2c(OCCOc3ccccc3)cccn12	nt	i	nt	i	i	nt
O=C(CSc1nc2ccccc2o1)c1ccccc1	i	i	i	i	i	i
CCOc1cc(CNCCSc2nnnn2C)cc(Br)c1OCc1ccc(F)cc1	i	i	i	i	68	i
COc1ccc(CNC(=O)c2ccccc2NS(C)(=O)=O)cc1	i	i	+	i	i	i
CCCC(C(=O)NNC(=O)c1ccncc1)c1ccccc1 (centres undefined)	i	i	nt	i	i	i
CC(C)N1CCc2c(sc(NC(=O)c3ccc(S(=O)(=O)N4CCc5ccccc54)cc3)c2C(N)=O)C1	i	i	i	+	i	i
NC(=O)C1=C[C@@H](C2CCCCC2)C[C@@H](OCc2ccc(CO)cc2)O1	i	i	i	i	i	i
O=C(Nc1nccs1)c1cn(-c2ccccc2)nc1-c1ccncc1	i	i	i	+	i	i
Cc1c(Cl)cccc1NC(=O)CC1NCCNC1=O (centres undefined)	i	i	i	i	38	i
Cc1cccn2c(=O)c3cc(C(=O)NC4CCCC4)c(=N)n(CCCN4CCOCC4)c3nc12	i	i	?	i	i	i
COc1ccccc1N1C(N)=NC(N)=NC1(C)C	i	i	i	+!	i	i
CCOC(=O)c1cc(-c2cccs2)nc2onc(C)c12	i	i	i	i	i	i
N#Cc1ccc[n+](CC(=O)c2ccc(Cl)cc2)c1	i	i	i	+	i	i
CCCCCc1c(-c2ccccc2OC)ncn1CCc1ccccc1OC	nt	nt	nt	?	i	nt
CS(=O)(=O)Nc1cccc(NC(=O)C2Cc3c(-c4cccc(F)c4)ccnc3O2)c1 (centres undefined)	nt	i	nt	+	i	nt
Nc1ccc2nc(-c3ccccc3)sc2c1	i	i	i	i	82	i
CC(=O)Nc1cccc(-c2nc3ccccc3n2C(C(=O)NC(C)(C)C)C2CC2)c1 (centres undefined)	nt	nt	nt	i	i	nt
Cc1ccc(-c2cc(C)nc3nc(N)nn23)cc1	i	i	+	i	i	i
Fc1ccc(-c2nnn(Cc3nc4ccccc4s3)n2)cc1	i	i	nt	i	37	i
NNC(=O)c1oc2nc(-c3ccccc3)cc(-c3ccccc3)c2c1N	i	i	i	+	i	i
COc1ccc(CNS(=O)(=O)c2ccc3c(c2)NC(=O)CS3)cc1	i	i	i	i	i	i
Cc1cccc(NC(=S)N(CCCN(C)C)Cc2cc3cc4c(cc3[nH]c2=O)OCO4)c1	i	i	i	i	i	i
COCCCNC(=O)c1cc2cc3cc(OC)ccc3nc2o1	i	i	+	i	i	i
COc1ccccc1C(=O)Nc1ccc(S(=O)(=O)N2CCN(C)CC2)cc1	i	i	i	i	i	i
SMILES	GRK2 inh	Rin1 Abl inh	Rce1 inh	Myeloid diff MLP	SKN-1 inh	T cell HTS
COc1ccc(-c2ccc(C(=O)NCc3ccccc3)c3occc23)c(C)c1	nt	i	nt	i	i	nt
Cc1cc(C)cc(NC(=O)NN2C(C)CCCC2C)c1 (centres undefined)	100	i	i	i	i	i
CC(CCc1ccccc1)NC(=O)COC(=O)c1cccc(N(C)C)c1 (centres undefined)	i	i	i	i	i	i
COc1cccc(CN2CCNC(=O)C2CC(=O)N(C)CC2CCOCC2)c1OC (centres undefined)	i	i	i	i	i	i
Cc1ccc(-c2nnc(-c3cccs3)o2)cc1	i	i	i	i	36.5	i
CCN(CC)CCNC(=O)c1cc2cc3ccc(OC)cc3nc2o1	i	i	?	i	i	i
COc1cc2c3nnc(-c4ccc(F)cc4)c-3cn(Cc3cccc(C)c3)c2cc1OC	i	i	i	+	i	i
CC1=C(C)CC(C(=O)NCc2c(F)cccc2Cl)C(C(=O)O)C1 (centres undefined)	i	i	i	i	i	i
CC(C)OC(=O)CSc1nnc(SCc2cccc3ccccc23)s1	i	i	i	i	32	i
COc1cc(OC)cc(-c2oc(=O)c3cc(OC)c(OC)cc3c2C(F)(F)F)c1	i	i	nt	i	i	60.3
CN1CCCN(C(=O)Cc2c(Cl)cccc2Cl)c2nc3ccccc3nc21	i	i	i	+	i	i
Cn1c(=O)c2ncn(C)c2n(C)c1=O	nt	i	nt	i	i	nt
CC(C(=O)N(C)C1CCS(=O)(=O)C1)N1C(=O)/C(=C/c2ccc(F)cc2)SC1=S (centres undefined)	i	i	i	i	i	i
CN(C(=O)C1Cc2c(-c3ccccc3Oc3ccccc3)ccnc2O1)c1ccccc1 (centres undefined)	nt	i	nt	i	35	nt
CCOc1ccc(CCNC(=O)c2cc(S(=O)(=O)N3CCOCC3)ccc2C)cc1OCC	i	i	i	i	i	i
Brc1ccc(/C=N/Nc2ccc3ccccc3n2)cc1	i	i	i	i	45	i
Cn1c(Cn2c(=O)sc3ccccc32)nnc1SCC(=O)NC1CCCCC1	i	i	i	i	i	67.6
CCN1/C(=C/c2ccc3cc(C)cc(C)c3[n+]2CC)Sc2cc(C)ccc21	nt	i	nt	?	i	nt
Clc1ccc(-n2nnc(-c3cccnc3)n2)cc1Cl	i	i	i	+	59	i
O=C1C=CC2(O[C@H](c3ccccc3)[C@@H](c3ccccc3)O2)[C@H](Sc2ccccc2O)C1	nt	i	nt	+	i	nt
Cc1cc(C)nc(-n2nc(C)cc2NC(=O)CN2CCc3ccccc3C2)n1	i	i	i	+	i	i
O=C1CSC(c2cn(-c3ccccc3)nc2-c2cc3ccccc3oc2=O)N1Cc1ccco1 (centres undefined)	i	i	+	i	i	i
O=C(CCSc1ccc(Cl)cc1)NC1CCCCC1	i	i	i	i	i	i
c1ccc2oc(SCc3nc4ccccc4s3)nc2c1	i	i	i	i	45	i
NC1=NC2(CCCCC2)N(c2cccc(Cl)c2)C(N)=N1	i	i	i	+	i	i
O=C1CC(=O)N(Cc2ccco2)C(=O)N1	89.0	i	i	i	i	i
CC(=O)N1c2ccccc2Nc2ccccc21	i	i	i	i	i	i
OC1NC(=S)N(c2ccccc2)C1O (centres undefined)	i	i	i	i	i	i
CC(Cc1ccccc1)C(=O)N[C@@H](CO)Cc1ccccc1 (some centres undefined)	i	i	i	+	i	i
COc1ccccc1-n1c(SCC(=O)Nc2cccc(C)c2)nc2c(c1=O)SCC2	i	i	i	+	i	i
